Screens (PubChem BioAssay)
Hits are enriched below; roughly 1.8% of the tested compounds scored in any of these assays.
S1P2 antag – blocks the human S1P2 receptor. actives 0.21% (n = 97,000). inhibition, % at 5 µM. cell-based S1P2 antagonist assay, inhibition at 5 uM. AID 736; in the data active = inhibition above about 45%;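 also: CRE beta-lactamase reporter cells expressing human S1P2 stimulated with S1P; 0% = agonist at EC80 alone and 100% = agonist plus reference antagonist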
Target sequence (O95136 whole entry, looked up): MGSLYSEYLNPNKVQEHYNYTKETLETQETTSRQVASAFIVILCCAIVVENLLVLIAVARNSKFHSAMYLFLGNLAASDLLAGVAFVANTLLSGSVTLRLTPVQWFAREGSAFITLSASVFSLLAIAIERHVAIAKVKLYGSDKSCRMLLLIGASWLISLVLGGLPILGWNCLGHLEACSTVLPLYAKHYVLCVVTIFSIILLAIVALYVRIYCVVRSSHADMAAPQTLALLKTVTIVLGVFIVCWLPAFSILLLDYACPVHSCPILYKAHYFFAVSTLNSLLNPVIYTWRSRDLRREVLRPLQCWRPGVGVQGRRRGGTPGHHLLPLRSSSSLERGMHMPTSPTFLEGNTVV
GALR2 blocker – blocks the human galanin receptor 2; actives 0.39% (n = 140,000); GALR2-expressing cells, antagonist mode; O43603; inhibition, % at 4 µM; in the data active = inhibition above about 27%;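 also: cells stimulated with galanin 1-16 at roughly its EC80; 0% = agonist challenge control and 100% = basal control without agonist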
HIV Rev-RRE inh – HIV Rev-RRE protein-RNA interaction inhibition | inhibition, % at 8 µM | Rev peptide-RRE RNA binding, FRET | AID 704 | actives 0.79% (n = 97,000);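 active = inhibition above the screen-wide mean plus 3 SD, cut at about 35% in these data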;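 also: 0% = median DMSO wells and 100% = median Neomycin B control wells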
Target sequence (P05866 whole entry, looked up): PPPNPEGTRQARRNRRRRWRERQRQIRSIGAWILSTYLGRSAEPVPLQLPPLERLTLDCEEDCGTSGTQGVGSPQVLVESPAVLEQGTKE
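Assay system: Rev peptide and RRE RNA, both fluorescently labelled; times: 5 min preincubation and 15 min binding, 25 °C; detection: FRET, ex 480 nm, em 540 and 671 nm; read-out basis: % inhibition from 671/540 nm acceptor-to-donor ratio, scaled between controls; benchmarks: DMSO low control, neomycin B high control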
EphB4 ephrin blk – antagonists of human EphB4-ephrin-B2 interaction; EphB4 LBD / TNYL-RAW-Alexa532 peptide, fluorescence polarization; inhibition, % at 7 µM; actives 0.15% (n = 97,000);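 active = inhibition above the screen-wide mean inhibition plus 3 SD, cut at about 15% in these data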;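 also: 0% = DMSO wells and 100% = excess unlabeled TNYL-RAW peptide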
GALR2 ag – agonists of human galanin receptor 2 (GALR2); actives 0.48% (n = 140,000); GALR2-expressing cells, agonist activation read-out; O43603; activation, % (no concentration beside the values); in the data active = activation above about 5%, passing the limit was not always enough;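 also: 0% = vehicle buffer wells and 100% = reference agonist at full effect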
S1P2 ag – S1P2 (human) receptor agonism; S1P2-expressing cell line, agonist reporter read-out; actives 0.46% (n = 97,000); AID 729; O95136; activation, % at 4.5 µM; in the data active = activation above about 16%;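 also: 0% = vehicle low control and 100% = maximal reference agonist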
Active calls of the source: *; . = not tested or not shown; [ ] = remark or other dose.

SMILES	S1P2 antag	GALR2 blocker	HIV Rev-RRE inh	EphB4 ephrin blk	GALR2 ag	S1P2 ag
CC1=C(C(=O)OC2CCCCC2)C(c2ccc(C)o2)C2=C(CC(C)(C)CC2=O)N1 (centres undefined)	-19.4	6.8	-1.2	-0.3	-1.0	-11.9
COc1cc(C2Nn3c(nnc3-c3ccccc3OC)S2)ccc1O (centres undefined)	3.8	4.5	-0.1	0.7	-1.9	-5.3
N#Cc1cc(C(=O)c2cc(Cl)ccc2O)cn(-c2ccccc2)c1=O	.	9.1	.	.	-0.5	.
COC(=O)c1sc(N)c(C(=O)OC)c1CSc1nc2sc3c(c2c(=O)n1C)CCC3	-29.4	14.1	-0.2	0.8	-2.0	26.8*
CCCCNC(=O)C1C2C=CC3(CN(Cc4ccccc4Cl)C(=O)C13)O2 (centres undefined)	10.9	-7.7	12.2	16.1*	-1.6	-4.5
CCCCCCN1CC(O)=C(c2nc3ccccc3[nH]2)C1=N	.	26.0	.	.	7.2*	.
CCNC(=S)Nc1ccc(Cl)c(C(F)(F)F)c1	.	-6.4	.	.	0.6	.
Cc1cc(C)cc(NC(=S)NCCc2ccc(S(N)(=O)=O)cc2)c1	.	3.5	.	.	-1.7	.
O=C(O)c1ccc(CSc2n[nH]c(-c3ccco3)n2)cc1	31.0	-11.0	19.6	15.4*	3.1	-3.6
Cc1c(-n2cc(C(=O)c3cc(Cl)ccc3O)cc(C#N)c2=O)c(=O)n(-c2ccccc2)n1C	17.3	-8.4	82.7*[fluorescence artefact?]	10.7	-1.6	-4.4
CC(=O)Nc1ccc(-c2nnc(SCC(=O)c3ccc4c(c3)Cc3ccccc3-4)n2C)cc1	-8.7	-31.2	-3.4	-4.4	4.9*	-4.2
Cc1ccc(C2=C/C(=C/c3cccnc3)C(=O)O2)c(C)c1	.	4.5	.	.	-0.4	.
N#Cc1c(N)sc2c1CCN(CCc1ccccc1)C2	-17.0	2.1	65.2*	2.3	-0.4	-2.3
Cn1c(=O)oc2cc(S(=O)(=O)NCC3CCCO3)ccc21 (centres undefined)	5.5	14.1	53.2*	1.7	0.8	19.5*
O=C(Cn1cnc2nc3n(c2c1=O)CCC3)NCc1ccccc1	.	5.4	.	.	-1.8	.
Cc1ccc(N=C2NC(=O)/C(=C\c3ccsc3)S2)c(C)c1	.	4.7	.	.	-0.5	.
CCN1CC=C2C(C1)C(c1ccc(Cl)s1)C(C#N)=C(N)C2(C#N)C#N (centres undefined)	-5.9	-4.9	86.8*[fluorescence artefact?]	0.0	1.4	2.6
CCn1c(CSc2nc3ccccc3[nH]2)nc2cc(C(=O)O)ccc21	26.7	5.8	16.8	3.8	-3.1	-10.9
CC1=C(C)CC(C(=O)NNC(=O)c2ccccc2)C(C(=O)O)C1 (centres undefined)	7.7	10.2	2.1	0.2	-2.3	-6.1
Cn1c(N)c(C#N)c2c(c1=S)CSC(C)(C)C2	10.8	-2.0	40.3*	-10.7	-2.5	-5.3
Nc1c([N+](=O)[O-])cnnc1-c1ccccc1	.	-8.8	.	.	-1.2	.
CCOC(=O)c1cc2c(=O)n3ccccc3nc2n(CCCOC)c1=NC(=O)C(C)(C)C	-43.0	-21.5	11.0	6.9	12.2*	32.8*
O=C(Nc1nc2ccccc2s1)c1ccc(N2CCCCC2)c([N+](=O)[O-])c1	.	2.9	.	.	-0.9	.
COC(=O)C1=C(C)NC(C)=C(C(=O)OC)C1c1ccc(OC(=O)c2oc3ccccc3c2C)c(OC)c1	.	4.6	.	.	-2.2	.
O=C(c1ccc(COc2ccccc2Cl)o1)N1CCN(Cc2ccc3c(c2)OCO3)CC1	9.4	-7.7	7.2	17.8*	-1.6	-6.2
SMILES	S1P2 antag	GALR2 blocker	HIV Rev-RRE inh	EphB4 ephrin blk	GALR2 ag	S1P2 ag
CC(=O)CSc1ccc(C(=O)O)cn1	.	-4.1	.	.	-0.5	.
CC1(C)C(C=C(Cl)Cl)C1C(=O)Nc1ccc([N+](=O)[O-])cc1 (centres undefined)	.	15.8	.	.	0.3	.
COC(=O)c1cc(NC(=O)c2ccccc2)c(=O)oc1C/C=N\OCc1ccc(Cl)cc1Cl	25.2	-10.2	48.0*	-3.3	-1.1	-1.0
CCCOc1ccc(CSc2nc3ccccc3[nH]2)cc1	48.4*	2.6	4.3	9.8	-0.6	-7.9
Cc1nc2sc3c(NCc4ccco4)ncnc3c2c2c1COC(C)(C)C2	-34.1	-13.5	7.0	3.8	-1.6	26.5*
CCOc1ccc(C2NC(=O)C(C#N)=C(S)N2c2ccc(OC)cc2)cc1OC (centres undefined)	16.4	2.4	6.7	3.7	-1.1	-6.4
